According to ChEMBL document CHEMBL4028864 (J Med Chem, 2017):
Converted amounts (≈) assume the structure as drawn.

Columns and labels:
[1] = target: Histone deacetylase 11 (Homo sapiens, UniProt Q96DB2); experiment: Inhibition of C-terminal His tagged human recombinant HDAC11 (1 to 347 residues) expressed in Baculovirus infected insect cells in presence of ATP
In short: (§1)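 HDAC enzyme inhibition was run by a contract laboratory.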

[2] = target: Histone deacetylase 8 (Homo sapiens, UniProt Q9BY41); experiment: Inhibition of C-terminal His tagged human recombinant HDAC8 (1 to 377 residues) expressed in Baculovirus infected insect cells in presence of ATP; in short: as §1
Sequence of Histone deacetylase 8 (Q9BY41 whole entry, the tested form may be a part): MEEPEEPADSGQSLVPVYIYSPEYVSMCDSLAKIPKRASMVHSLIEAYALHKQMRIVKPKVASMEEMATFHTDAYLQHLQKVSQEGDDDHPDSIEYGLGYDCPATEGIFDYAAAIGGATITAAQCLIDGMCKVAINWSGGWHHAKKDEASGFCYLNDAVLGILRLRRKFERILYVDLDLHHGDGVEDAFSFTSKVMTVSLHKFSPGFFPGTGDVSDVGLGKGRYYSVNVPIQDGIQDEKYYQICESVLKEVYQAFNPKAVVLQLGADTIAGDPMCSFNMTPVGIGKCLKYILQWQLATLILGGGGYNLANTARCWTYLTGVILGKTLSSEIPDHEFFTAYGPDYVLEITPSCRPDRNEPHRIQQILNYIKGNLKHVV

[3] = target: Receptor-type tyrosine-protein kinase FLT3 (Homo sapiens) (UniProt P36888); experiment: Inhibition of human FLT3 using EAIYAAPFAKKK as substrate at 1 uM in presence of [gamma-33P]-ATP relative to control
Sequence of Receptor-type tyrosine-protein kinase FLT3 (Homo sapiens) (P36888 whole entry): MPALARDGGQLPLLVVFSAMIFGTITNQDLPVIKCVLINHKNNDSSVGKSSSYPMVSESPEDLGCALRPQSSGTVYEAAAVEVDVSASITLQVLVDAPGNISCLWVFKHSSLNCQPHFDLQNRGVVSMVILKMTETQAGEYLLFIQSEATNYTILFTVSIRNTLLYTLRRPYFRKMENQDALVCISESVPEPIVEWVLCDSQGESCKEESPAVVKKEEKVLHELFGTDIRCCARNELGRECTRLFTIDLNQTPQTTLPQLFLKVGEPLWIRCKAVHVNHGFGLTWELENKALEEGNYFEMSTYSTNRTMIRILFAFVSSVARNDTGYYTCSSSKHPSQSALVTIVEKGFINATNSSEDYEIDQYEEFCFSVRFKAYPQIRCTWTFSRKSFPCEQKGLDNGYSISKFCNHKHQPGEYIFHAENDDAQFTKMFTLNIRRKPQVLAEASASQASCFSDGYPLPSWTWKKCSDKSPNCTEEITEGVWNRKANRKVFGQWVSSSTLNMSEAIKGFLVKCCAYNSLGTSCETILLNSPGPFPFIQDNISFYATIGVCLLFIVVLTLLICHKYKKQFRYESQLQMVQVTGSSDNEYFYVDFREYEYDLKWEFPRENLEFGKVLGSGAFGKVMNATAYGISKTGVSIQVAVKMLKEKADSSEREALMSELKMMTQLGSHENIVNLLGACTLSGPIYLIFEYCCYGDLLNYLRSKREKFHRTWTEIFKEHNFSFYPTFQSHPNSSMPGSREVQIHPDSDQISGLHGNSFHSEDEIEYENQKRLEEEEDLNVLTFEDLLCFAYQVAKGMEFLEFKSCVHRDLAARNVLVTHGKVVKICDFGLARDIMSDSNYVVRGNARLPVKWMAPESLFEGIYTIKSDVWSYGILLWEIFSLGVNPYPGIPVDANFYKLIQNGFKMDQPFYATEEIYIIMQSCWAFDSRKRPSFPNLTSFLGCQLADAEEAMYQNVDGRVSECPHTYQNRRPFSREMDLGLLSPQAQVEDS
In short: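 Kinase inhibition was tested by radiometric "Hotspot" profiling at a contract laboratory with 10 μM ATP.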

[4] = target: SRSF protein kinase 3 (Homo sapiens) (UniProt Q9UPE1); experiment: Inhibition of wild type human SRPK3 (P41 to P567 residues) expressed in bacterial cells assessed as residual activity at 1 uM by KINOMEscan assay relative to control; format: cell-based
Sequence of SRSF protein kinase 3 (Homo sapiens) (Q9UPE1 whole entry, the tested form may be a part): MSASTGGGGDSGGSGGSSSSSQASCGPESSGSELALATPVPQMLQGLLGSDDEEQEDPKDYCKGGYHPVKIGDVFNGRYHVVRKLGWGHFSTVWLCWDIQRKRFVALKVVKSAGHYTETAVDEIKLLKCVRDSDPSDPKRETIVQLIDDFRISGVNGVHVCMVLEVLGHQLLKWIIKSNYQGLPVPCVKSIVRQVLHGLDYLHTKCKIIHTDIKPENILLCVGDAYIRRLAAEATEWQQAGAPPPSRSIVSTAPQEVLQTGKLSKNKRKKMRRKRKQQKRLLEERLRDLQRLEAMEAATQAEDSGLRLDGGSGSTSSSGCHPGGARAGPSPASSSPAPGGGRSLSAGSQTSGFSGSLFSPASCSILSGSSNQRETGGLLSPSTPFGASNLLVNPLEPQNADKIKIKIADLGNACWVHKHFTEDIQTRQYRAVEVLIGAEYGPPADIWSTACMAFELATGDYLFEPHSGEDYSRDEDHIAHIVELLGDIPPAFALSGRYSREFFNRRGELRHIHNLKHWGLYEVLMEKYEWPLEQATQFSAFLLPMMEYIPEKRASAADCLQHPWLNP

[5] = target: T1, Protein deacetylase HDAC6 (Homo sapiens, UniProt Q9UBN7); experiment: Inhibition of N-terminal GST tagged human HDAC6 (1 to 1215 residues) expressed in baculovirus infected insect cells using RHKKAc as substrate in presence of ATP
T1 sequence (Q9UBN7 whole entry): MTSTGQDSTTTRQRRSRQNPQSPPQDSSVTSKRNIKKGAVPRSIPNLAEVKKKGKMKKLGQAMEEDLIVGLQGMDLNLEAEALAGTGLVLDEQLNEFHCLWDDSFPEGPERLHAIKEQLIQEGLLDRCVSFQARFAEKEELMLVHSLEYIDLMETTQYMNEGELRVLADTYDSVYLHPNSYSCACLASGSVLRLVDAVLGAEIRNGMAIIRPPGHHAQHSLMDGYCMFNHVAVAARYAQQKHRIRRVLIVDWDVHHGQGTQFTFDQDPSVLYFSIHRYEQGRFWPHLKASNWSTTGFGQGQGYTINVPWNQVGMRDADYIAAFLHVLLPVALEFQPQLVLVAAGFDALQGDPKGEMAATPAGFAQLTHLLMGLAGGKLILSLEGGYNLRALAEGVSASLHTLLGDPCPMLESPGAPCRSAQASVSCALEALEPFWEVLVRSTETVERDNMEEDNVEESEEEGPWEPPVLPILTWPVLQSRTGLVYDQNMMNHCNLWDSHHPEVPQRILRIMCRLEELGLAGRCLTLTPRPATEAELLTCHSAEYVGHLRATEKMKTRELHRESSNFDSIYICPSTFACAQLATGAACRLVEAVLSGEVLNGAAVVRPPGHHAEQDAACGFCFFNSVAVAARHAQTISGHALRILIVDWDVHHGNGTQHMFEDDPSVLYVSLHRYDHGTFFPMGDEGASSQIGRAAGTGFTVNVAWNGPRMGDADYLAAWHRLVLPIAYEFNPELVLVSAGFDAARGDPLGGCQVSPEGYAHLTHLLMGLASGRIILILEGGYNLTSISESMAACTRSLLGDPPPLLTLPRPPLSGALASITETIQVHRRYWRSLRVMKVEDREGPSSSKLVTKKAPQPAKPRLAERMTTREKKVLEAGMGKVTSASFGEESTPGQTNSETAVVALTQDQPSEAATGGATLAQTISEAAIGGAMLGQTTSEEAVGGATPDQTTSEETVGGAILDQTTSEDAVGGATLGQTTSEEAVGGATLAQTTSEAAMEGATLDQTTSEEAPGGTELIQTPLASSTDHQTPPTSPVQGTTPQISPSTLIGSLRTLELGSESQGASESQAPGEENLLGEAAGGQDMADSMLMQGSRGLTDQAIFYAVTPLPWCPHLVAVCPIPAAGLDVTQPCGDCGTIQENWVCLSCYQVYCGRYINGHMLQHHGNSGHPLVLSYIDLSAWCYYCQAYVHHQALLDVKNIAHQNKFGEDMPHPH

[6] = test system: Plasma; experiment: Drug uptake in Wistar rat plasma at 5 mg/kg, po administered via gavage or 1 mg/kg, iv after 4 to 24 hrs by LC-MS/MS analysis; format: ADME, organism-based; settings: in vivo
In short: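 Wistar rats dosed once at 5 mg/kg po or 1 mg/kg iv. Plasma levels were followed as mean ± SEM over 24 h postdose and checked against the limit of quantitation at each time point.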

[7] = target: Histone deacetylase 2 (Homo sapiens, UniProt Q92769); experiment: Inhibition of C-terminal GST tagged human recombinant HDAC2 (1 to 488 residues) expressed in Baculovirus infected insect cells in presence of ATP; in short: as §1
Sequence of Histone deacetylase 2 (Q92769 whole entry, the tested form may be a part): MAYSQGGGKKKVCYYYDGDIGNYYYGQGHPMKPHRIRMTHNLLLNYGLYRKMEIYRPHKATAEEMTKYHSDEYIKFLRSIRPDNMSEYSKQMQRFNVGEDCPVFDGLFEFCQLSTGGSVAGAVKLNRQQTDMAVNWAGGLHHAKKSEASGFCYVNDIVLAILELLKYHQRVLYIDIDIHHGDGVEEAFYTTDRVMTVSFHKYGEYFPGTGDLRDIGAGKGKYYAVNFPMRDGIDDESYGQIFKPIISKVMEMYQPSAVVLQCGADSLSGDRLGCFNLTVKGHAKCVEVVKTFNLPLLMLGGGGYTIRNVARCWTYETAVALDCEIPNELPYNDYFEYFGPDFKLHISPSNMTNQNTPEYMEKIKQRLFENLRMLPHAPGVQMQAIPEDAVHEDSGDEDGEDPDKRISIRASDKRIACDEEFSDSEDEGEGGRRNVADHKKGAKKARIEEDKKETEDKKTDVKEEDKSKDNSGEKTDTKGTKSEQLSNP

[8] = target: Histone deacetylase 9 (Homo sapiens, UniProt Q9UKV0); experiment: Inhibition of HDAC9 (unknown origin) at 10 uM in presence of ATP relative to control; in short: as §1
Sequence of Histone deacetylase 9 (Q9UKV0 whole entry): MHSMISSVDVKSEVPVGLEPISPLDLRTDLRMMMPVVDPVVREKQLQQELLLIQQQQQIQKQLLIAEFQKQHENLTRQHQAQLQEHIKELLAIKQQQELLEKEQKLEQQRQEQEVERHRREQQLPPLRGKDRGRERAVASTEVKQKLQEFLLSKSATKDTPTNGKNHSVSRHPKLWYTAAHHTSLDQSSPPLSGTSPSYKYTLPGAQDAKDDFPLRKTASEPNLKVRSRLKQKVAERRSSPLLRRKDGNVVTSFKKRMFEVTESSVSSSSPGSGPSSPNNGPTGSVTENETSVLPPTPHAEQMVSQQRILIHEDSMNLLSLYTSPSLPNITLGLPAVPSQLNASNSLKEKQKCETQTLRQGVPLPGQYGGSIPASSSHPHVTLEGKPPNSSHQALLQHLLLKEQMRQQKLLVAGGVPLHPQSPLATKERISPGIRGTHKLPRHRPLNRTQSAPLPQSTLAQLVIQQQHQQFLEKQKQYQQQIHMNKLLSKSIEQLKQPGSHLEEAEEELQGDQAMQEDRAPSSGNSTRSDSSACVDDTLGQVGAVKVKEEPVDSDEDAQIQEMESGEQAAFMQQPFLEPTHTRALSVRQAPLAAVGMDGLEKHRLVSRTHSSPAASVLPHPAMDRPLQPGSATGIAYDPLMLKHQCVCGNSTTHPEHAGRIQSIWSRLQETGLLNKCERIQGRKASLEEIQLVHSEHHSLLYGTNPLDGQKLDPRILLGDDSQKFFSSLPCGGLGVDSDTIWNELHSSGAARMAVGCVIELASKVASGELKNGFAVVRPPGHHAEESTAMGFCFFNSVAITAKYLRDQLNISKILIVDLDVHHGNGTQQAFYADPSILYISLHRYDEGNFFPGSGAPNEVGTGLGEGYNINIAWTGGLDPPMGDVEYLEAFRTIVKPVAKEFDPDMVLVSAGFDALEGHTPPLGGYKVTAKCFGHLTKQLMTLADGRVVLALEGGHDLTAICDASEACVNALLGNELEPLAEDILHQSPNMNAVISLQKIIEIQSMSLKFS

[9] = Cmax in Wistar rat at 5 mg/kg, po administered via gavage by LC-MS/MS analysis; format: ADME, organism-based; parameters: dose 5 mg/kg, route oral; settings: in vivo
In short: (§2)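 Wistar rats given a single 5 mg/kg oral dose. Plasma concentration–time profiles were plotted as mean ± SEM and sampled through 24 h postdose.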

[10] = target: Non-receptor tyrosine-protein kinase TYK2 (Homo sapiens, UniProt P29597); experiment: Inhibition of wild type human TYK2 (V877 to C1187 residues) expressed in mammalian cells assessed as residual activity at 1 uM by KINOMEscan assay relative to control; format: cell-based
Sequence of Non-receptor tyrosine-protein kinase TYK2 (P29597 whole entry, the tested form may be a part): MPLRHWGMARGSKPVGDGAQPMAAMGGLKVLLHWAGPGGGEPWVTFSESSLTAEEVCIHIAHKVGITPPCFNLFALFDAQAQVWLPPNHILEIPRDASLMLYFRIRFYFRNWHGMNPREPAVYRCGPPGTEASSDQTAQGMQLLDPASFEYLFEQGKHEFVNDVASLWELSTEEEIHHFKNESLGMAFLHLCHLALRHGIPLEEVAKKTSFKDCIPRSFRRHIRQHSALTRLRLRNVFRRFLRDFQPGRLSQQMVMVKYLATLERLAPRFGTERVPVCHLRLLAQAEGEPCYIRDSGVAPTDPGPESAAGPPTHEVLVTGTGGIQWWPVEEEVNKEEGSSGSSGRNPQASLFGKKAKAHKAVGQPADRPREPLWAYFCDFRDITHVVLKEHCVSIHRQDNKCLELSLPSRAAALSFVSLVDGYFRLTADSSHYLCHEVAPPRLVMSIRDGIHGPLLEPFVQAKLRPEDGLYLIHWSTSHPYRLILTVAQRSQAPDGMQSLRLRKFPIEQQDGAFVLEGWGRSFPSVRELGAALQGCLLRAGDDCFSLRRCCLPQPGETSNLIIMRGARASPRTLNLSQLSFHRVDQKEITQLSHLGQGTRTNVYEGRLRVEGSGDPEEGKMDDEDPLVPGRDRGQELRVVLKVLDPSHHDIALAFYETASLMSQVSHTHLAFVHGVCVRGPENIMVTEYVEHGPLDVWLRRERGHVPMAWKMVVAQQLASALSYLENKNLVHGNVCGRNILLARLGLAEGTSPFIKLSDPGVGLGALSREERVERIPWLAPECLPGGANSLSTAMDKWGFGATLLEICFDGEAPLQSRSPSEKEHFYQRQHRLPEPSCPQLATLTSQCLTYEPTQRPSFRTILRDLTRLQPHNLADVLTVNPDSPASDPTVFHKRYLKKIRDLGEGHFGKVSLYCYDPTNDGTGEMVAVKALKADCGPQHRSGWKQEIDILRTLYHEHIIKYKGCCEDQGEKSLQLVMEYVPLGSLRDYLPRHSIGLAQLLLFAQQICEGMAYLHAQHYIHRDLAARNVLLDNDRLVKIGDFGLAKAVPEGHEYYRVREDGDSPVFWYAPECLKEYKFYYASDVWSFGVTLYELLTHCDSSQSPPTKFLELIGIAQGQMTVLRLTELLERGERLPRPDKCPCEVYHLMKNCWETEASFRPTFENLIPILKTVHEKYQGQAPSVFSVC

[11] = Oral bioavailability in Wistar rat at 5 mg/kg administered via gavage by LC-MS/MS analysis; format: ADME, organism-based; settings: in vivo; in short: as §2
[12] = target: Polyamine deacetylase HDAC10 (Homo sapiens, UniProt Q969S8); experiment: Inhibition of human HDAC10 using fluorogenic peptide from p53 residues 379 to 382 as substrate in presence of ATP; in short: as §1
[13] = cells; format: functional, cell-based; settings: Homo sapiens, NKYS, 48 h
[14] = test system: KMS-12-BM; experiment: cells; format: functional, cell-based; settings: Homo sapiens, 48 h
[15] = Thermodynamic aqueous solubility of the compound at pH 7.4 after 3 hrs by UV absorbance based assay; format: physicochemical; settings: read-out: Therm_solubility
In short: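 A 20 mM DMSO stock was diluted 1:100 into pH 7.4 PBS, then shaken at 250 rpm for 3 or 24 h at 22.5 ± 2.5 °C. The mixture was filtered and the filtrate diluted with acetonitrile/universal buffer. Absorbance was read at 310 nm against a 6.25–200 μM calibration curve, in triplicate.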

Sequence of Histone deacetylase 11 (Q96DB2 whole entry, the tested form may be a part): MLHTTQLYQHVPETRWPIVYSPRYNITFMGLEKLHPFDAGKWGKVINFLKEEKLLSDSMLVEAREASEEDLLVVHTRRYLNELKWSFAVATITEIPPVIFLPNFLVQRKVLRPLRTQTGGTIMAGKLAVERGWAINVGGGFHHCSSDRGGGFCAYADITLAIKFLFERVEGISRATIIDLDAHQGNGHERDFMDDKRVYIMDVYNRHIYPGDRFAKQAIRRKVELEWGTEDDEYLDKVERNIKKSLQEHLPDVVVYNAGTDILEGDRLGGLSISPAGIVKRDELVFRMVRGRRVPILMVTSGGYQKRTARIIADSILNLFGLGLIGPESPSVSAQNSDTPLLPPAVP

- IC50 [1]: 31 nM
- IC50 [2]: 469 nM
- inhibition [3]: 27%
- Activity [4]: 18%
- IC50 [5]: 1.4 nM
- Drug uptake [6]: Not Active
- IC50 [7]: 5.8 nM
- inhibition [8]: 30%
- Cmax [9]: 15.9 ng/mL
- Activity [10]: 3.3%
- bioavailability [11]: 1.4%
- IC50 [12]: 19 nM
- IC50 [13]: 450 nM
- IC50 [14]: 2020 nM
- solubility thermodynamic at 3 h [15]: 66.2 µg/mL (≈ 202 µM)
Structure (SMILES): O=C(CCCCCCn1cc(-c2ncnc3[nH]ccc23)cn1)NO
